Screening data deposited in PubChem BioAssay by several laboratories.
Hep lipid drop: modulators of hepatic lipid droplet formation. AML12 mouse hepatocytes, oleate lipid droplets, BODIPY imaging. inhibition, % at 6.5 µM. 240,000 compounds, 0.4% hits;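 active = lipid droplet intensity inhibited by at least 50%, with more than 500 cells counted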
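Assay system: AML12 hepatocytes (mouse); Probe or stimulus: oleic acid at 100 µM to induce lipid droplet formation; Dosing: compound at 6.5 µM only; Schedule: compound with oleate, overnight; Detection: fluorescence imaging, 20x objective, two fields per well; Measure: % inhibition of lipid droplet signal.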
MPTP block: inhibitors of mitochondrial permeability transition pore | isolated mouse mitochondria, Ca2+ swelling absorbance, 30 min | inhibition, % at 10 µM | 360,000 compounds, 1.4% hits | AID 602449;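 active = inhibition of 50% or more, scaled per plate between neutral and stimulator controls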
ADAM10 inh: ADAM10 inhibition, QFRET primary screen | recombinant ADAM10, EDANS/DABCYL FRET peptide cleavage, 3 h | O14672 | inhibition, % at 7 µM | 370,000 compounds, 0.62% hits | AID 720582;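 active = inhibition above a per-campaign cutoff equal to the mean of compounds falling between control-based bounds plus 3 SD, cut at about 20% in these data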
ADAM17 inh: ADAM17 inhibition, QFRET primary screen. AID 720648. inhibition, % at 6.95 µM. recombinant ADAM17, EDANS/DABCYL FRET peptide cleavage. 370,000 compounds, 0.83% hits. P78536;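 active = inhibition above the mean of compounds lying between control limits plus 3 SD, set per campaign, cut at about 8.5% in these data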
Target sequence (P78536 215-824 limits assumed): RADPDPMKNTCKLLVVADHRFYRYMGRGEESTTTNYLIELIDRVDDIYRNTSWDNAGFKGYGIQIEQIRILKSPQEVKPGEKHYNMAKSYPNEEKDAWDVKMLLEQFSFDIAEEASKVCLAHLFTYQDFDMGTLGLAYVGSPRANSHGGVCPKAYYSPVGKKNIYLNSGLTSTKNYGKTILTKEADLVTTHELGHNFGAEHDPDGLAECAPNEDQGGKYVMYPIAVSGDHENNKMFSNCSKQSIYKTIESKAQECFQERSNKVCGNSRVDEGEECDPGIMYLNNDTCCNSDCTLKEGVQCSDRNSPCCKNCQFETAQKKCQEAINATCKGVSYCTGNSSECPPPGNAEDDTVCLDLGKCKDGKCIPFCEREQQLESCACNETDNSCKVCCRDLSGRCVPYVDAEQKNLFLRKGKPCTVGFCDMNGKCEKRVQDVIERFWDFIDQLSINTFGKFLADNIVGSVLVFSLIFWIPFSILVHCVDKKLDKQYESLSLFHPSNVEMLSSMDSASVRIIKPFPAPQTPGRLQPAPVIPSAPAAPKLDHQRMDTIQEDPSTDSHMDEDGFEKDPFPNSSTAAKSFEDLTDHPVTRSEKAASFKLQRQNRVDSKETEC
V-ATPase pHluor: regulators of yeast V-ATPase proton transport; 350,000 compounds, 0.37% hits; response, % at 10 µM; S. cerevisiae, pHLuorin cytosolic pH fluorescence; in the data active = response mostly above about 7.3%, no sharp cut-off; inactive = mostly below about 5.4%; also: actives read high
aDG glyco up: increases alpha dystroglycan glycosylation; Pro5-aDG cells, alpha-DG glycosylation AlphaScreen (IIH6); 0% Pro5, 100% B10-LARGE cell signal; AID 624168; activation, % at 10 µM; 360,000 compounds, 0.22% hits;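 active = activation of at least 8% versus controls, or a plate z-score of at least 8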;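 also: Pro5 are CHO cells carrying HIG-tagged alpha-DG that lacks glycosylation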
MPTP counter: mitochondrial membrane potential, counter-screen | shares compounds with MPTP block | isolated mitochondria, Rhodamine 123 fluorescence | inhibition, % at 10 µM | 5,000 compounds, 78% hits; in the data active = inhibition above about 22%
MPTP abs DR: dose response confirmation of mitochondrial permeability transition pore inhibitors; 780 compounds, 58% hits; AID 651561; isolated mitochondria swelling, absorbance; IC50, µM; shares compounds with MPTP block; in the data active = IC50 below about 20 µM
MPTP cs DR: active in counter-screen for permeability transition pore inhibitors. shares compounds with MPTP block. isolated mitochondria counterscreen, fluorescence read-out. IC50, µM. 780 compounds, 49% hits. AID 651564; in the data active = IC50 below about 80 µM
Large screens that a line does not name were inactive (follow-up assays come after a bar, where shown). Only some compounds are listed: those with a hit (about 3.1% of all), similar ones and a draw of the others.

COCCCNCCCOc1ccc(Cl)cc1C(C)(C)C	MPTP block 82 | MPTP counter inactive | MPTP abs DR 6 | MPTP cs DR inactive
CCCCc1cc(=O)oc2cc(OCc3cc(OC)c(OC)c(OC)c3)c(Cl)cc12	MPTP block 88 | MPTP counter inactive | MPTP abs DR 3 | MPTP cs DR 5
Clc1ccc(NNc2ccnc3cc(Cl)ccc23)cc1	none (no result: Hep lipid drop)
CCOC(=O)c1c(NC(=O)CSc2ncnc3ccccc23)sc(C(C)=O)c1C	MPTP block 57.8 (no result: V-ATPase pHluor) | MPTP counter inactive
Cc1ccc2[nH]c(C(=O)N/N=C/c3ccc([N+](=O)[O-])cc3)c(C)c2c1	MPTP block 51 | MPTP counter 74
CCN1CCC(CNCc2cn(-c3ccc(OC)cc3)nc2-c2ccccc2Cl)C1 (stereo unspecified)	MPTP block 84 | MPTP counter inactive | MPTP abs DR 9.1 | MPTP cs DR inactive
CCCCn1c(=O)[nH]c(=O)c2c1nc(-c1ccc(C(F)(F)F)cc1)n2C	none
Cc1cc(-n2c(C)cc(C(=O)CSc3[nH]c(=O)cc(C(F)(F)F)c3C#N)c2C)no1	MPTP block 57 (no result: Hep lipid drop) | MPTP counter 72
O=C(Nc1ccc(Cl)cc1)Nc1ccccc1CC[N+](=O)[O-]	MPTP block 83 | MPTP counter 85
c1ccc(-c2cccc3[nH]cc(-c4ccccc4)c23)cc1	none (no result: Hep lipid drop, MPTP block, V-ATPase pHluor, aDG glyco up)
O=C(CSc1nc2ccc([N+](=O)[O-])cc2[nH]1)NC1CCCCCC1	MPTP block 95 | MPTP counter 80
COc1ccc(CCNCC(=O)Nc2ccc(C)c(S(=O)(=O)N(C)C)c2)cc1	MPTP block 68 | MPTP counter inactive | MPTP abs DR inactive | MPTP cs DR 74
C[C@H]1CN(c2ccc(N3CCNC[C@@H]3C)cc2C#N)CCN1Cc1ccccc1	none (no result: Hep lipid drop, MPTP block, V-ATPase pHluor, aDG glyco up)
CCCCCc1cc(O)c2c(C)cc(=O)oc2c1	MPTP block 86 | MPTP counter 79
CCCc1cc(=O)oc2cc(C)cc(OC(=O)c3ccco3)c12	MPTP block 84 | MPTP counter 88
O=C(NCc1ccncc1)Nc1cccc([N+](=O)[O-])c1	MPTP block 91.1 | MPTP counter 73.2
COc1cc(CNC2CCCc3ccccc32)cc(OC)c1OC (stereo unspecified)	none
Nc1ccc2nc(SCC(=O)Nc3ccc(N4CCOCC4)c(Cl)c3)sc2c1	MPTP block 58.2 | MPTP counter inactive | MPTP abs DR 18 | MPTP cs DR 27.6
O=C(CCn1nnc2ccccc21)N1CCN(c2ccccc2F)CC1	none (no result: Hep lipid drop, MPTP block, V-ATPase pHluor, aDG glyco up)
Brc1ccc(CNCc2cccs2)cc1	none
CCOC(=O)C(C)C1(O)c2ccccc2-c2ncccc21 (stereo unspecified)	none (no result: Hep lipid drop)
Cn1cc(CN2CCN(c3ccccc3)CC2)c2ccccc21	MPTP block 61 (no result: Hep lipid drop) | MPTP counter inactive | MPTP abs DR inactive | MPTP cs DR inactive
CCCCCCCCN1C(=O)[C@@H](CC(=O)NCc2cccc3ccccc23)C[C@@]2(C(=O)OC)C1=C[C@H](C(C)(C)C)O[C@@H]2C	none (no result: Hep lipid drop, MPTP block, V-ATPase pHluor, aDG glyco up)
CC(C)(C)c1ccc(-c2noc(CCC(=O)NC3CC3)n2)cc1	none (no result: Hep lipid drop, MPTP block, V-ATPase pHluor, aDG glyco up)
COc1ccc(CNS(=O)(=O)/C=C/c2cc(C)ccc2CNC(=O)OC(C)(C)C)cc1	none (no result: Hep lipid drop, MPTP block, V-ATPase pHluor, aDG glyco up)
O=C(Nc1ccc(Cl)cc1)Nc1cccnc1	MPTP block 64 | MPTP counter 83
COc1ccccc1OCCn1cc(/C=N/NC(N)=S)c2ccccc21	none
O=c1oc2cc(O)ccc2cc1-c1nc2c(s1)CCc1ccccc1-2	MPTP block 89 | MPTP counter 84
COc1ccc(-c2nc(CN3CCN(c4ncnc5ccccc45)CC3)c(C)o2)c(OC)c1	MPTP block 66 | MPTP counter 29
O=[N+]([O-])c1ccc(N=Nc2ccc(O)c3ccccc23)cc1	MPTP block 98 (no result: Hep lipid drop, ADAM10 inh, ADAM17 inh) | MPTP counter 79
CC(C)(C)c1ccc(NC(=O)N2CCN(c3ccc([N+](=O)[O-])cn3)CC2)cc1	MPTP block 66.9 | MPTP counter 54.3
C/C=C/C(=O)N1CCc2cc(S(=O)(=O)N(C)Cc3ccco3)ccc21	none (no result: Hep lipid drop, MPTP block, V-ATPase pHluor, aDG glyco up)
Cc1ccc(N(CC(=O)Nc2ccc(F)c(Cl)c2)S(=O)(=O)c2c(C)noc2C)cc1	MPTP block 58 (no result: Hep lipid drop) | MPTP counter 101
COc1cccc(NC(=O)C2CCN(S(=O)(=O)c3ccc4c(c3)CC(C)N4C(C)=O)CC2)c1 (stereo unspecified)	none
C=CC(C)(C)c1c(O)c(CC=C(C)C)c(O)c2c(=O)c3ccc(O)c(O)c3oc12	MPTP block 85 (no result: Hep lipid drop, ADAM10 inh, ADAM17 inh) | MPTP counter 40
CCC[C@H]1[C@@H](N(C)Cc2cccs2)CC[C@@]23CCCN2C(=O)CCC[C@@H]13	none (no result: Hep lipid drop, MPTP block, V-ATPase pHluor, aDG glyco up)
CCn1c(=O)n(CC(=O)N2CCCN(Cc3ccccc3)CC2)c(=O)c2ccccc21	none (no result: Hep lipid drop, MPTP block, V-ATPase pHluor, aDG glyco up)
CNC(=S)N/N=C/c1cc(Br)cc(Br)c1O	MPTP block 88 | MPTP counter 60
O=C(NC(NC(=S)Nc1ccccc1Cl)C(Cl)(Cl)Cl)c1cccc(Cl)c1 (stereo unspecified)	MPTP block 77 | MPTP counter 62
Cc1ccc(S(=O)(=O)N2CCCCC2)cc1NC(=O)c1ccc2c(c1)OCO2	none
C[C@@H]1CCCCO[C@H](CN(C)C(=O)NC2CCCCC2)[C@@H](C)CN([C@H](C)CO)C(=O)c2cc(NC(=O)c3ccccc3)ccc2O1	none (no result: Hep lipid drop)
CC(C)=CCc1c(O)ccc(C2COc3c(CC=C(C)C)c(O)cc(O)c3C2=O)c1O (stereo unspecified)	none (no result: Hep lipid drop)
COc1cc(CNCc2c[nH]c3ccccc23)cc(OC)c1	MPTP block 59.6 | MPTP counter inactive | MPTP abs DR 6.29 | MPTP cs DR 52.7
Cc1cc(C)c(C)c(S(=O)(=O)N2CCN(c3ncnc4ccccc34)CC2)c1C	MPTP block 76 (no result: Hep lipid drop) | MPTP counter 104
CCC[C@H]1[C@@H](NC(=O)c2cccc(N(C)C)c2)CC[C@@]23CCCN2C(=O)CCC[C@@H]13	none (no result: Hep lipid drop, MPTP block, V-ATPase pHluor, aDG glyco up)
Cc1ccc(C(CNS(=O)(=O)c2ccc(Br)cc2)N2CCN(C)CC2)cc1 (stereo unspecified)	MPTP block 78 (no result: Hep lipid drop) | MPTP counter inactive | MPTP abs DR 13 | MPTP cs DR inactive
Cc1ccc(-c2nc3ncccn3c2NC(=O)c2ccccc2)cc1	none (no result: Hep lipid drop, MPTP block, V-ATPase pHluor, aDG glyco up)
O=C(CSc1nc2ccccc2c(=O)n1-c1ccccc1)N1CCc2ccccc2C1	MPTP block 84 | MPTP counter 75
CN1C(=O)C[C@@](C#N)(C(=O)N2CCOCC2)[C@H]1c1ccccc1	none (no result: Hep lipid drop, MPTP block, V-ATPase pHluor, aDG glyco up)
NC(=O)c1ccsc1NC(=O)COC(=O)CNC(=O)c1ccc(Cl)cc1	none (no result: Hep lipid drop)
